In the array DNA melting data of Ke et al. (doi:10.1101/2024.01.08.574731) one finds folding enthalpy and Tm data, which are given here for 36 sequences.

Data set [1] is described as follows: folding enthalpy; higher = less favourable; fluorescence melt of hairpins on a sequencing array, two-state fit. The conditions noted are these: sodium 0.088 M. The procedure, abridged: (§1)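 Melting temperature and folding enthalpy were derived from bootstrapped two-state fits. The fitted temperatures were raised by 9.35 °C to agree with UV melts, and four replicates were combined by inverse variance. The underlying data were Cy3 fluorescence images of library hairpins, with annealed Cy3 and quencher oligos, on a sequenced MiSeq flow cell in 50 mM Na-HEPES pH 8.0, 25 mM NaCl, taken in 2.5 °C steps up to 60 °C, normalised to pre-quench Cy3 and to control constructs.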

A short description of data set [2]: melting temperature; fluorescence melt of hairpins on a sequencing array, two-state fit, raised by 9.35 °C to match UV melts. Conditions: sodium 0.088 M. The procedure, abridged:
as §1

In the case of GGGCCTGGAAACGGGTCC ((.((.(....).)).)), the folding enthalpy in data set [1] was -26.3 kcal/mol. Also, the Tm in data set [2] came to 50.9 °C.
In the same order, the values of GGGCCTTCGAAAGAACCC (((..(((....)))))) are -7.96 kcal/mol and 30.4 °C.
In the same order, the values of GGGCGACGAAAGTCCCCC (((.(((....))).))) are -31.2 kcal/mol and 55.7 °C.
On to GGGCGAGGAAACCCACCC (((.(.(....).).))), for which the folding enthalpy in data set [1] is -16.4 kcal/mol. In data set [2], the Tm was determined as 30.9 °C.
In the same order, the values of GGGCGAGGAAACTCGTCC ((.((((....)))).)) are -41.5 kcal/mol and 58.2 °C.
In the same order, the values of GGGCGCCCGAAAGGGCCC (((..(((....)))))) are -11.5 kcal/mol and 59.5 °C.
For GGGCGCGAAAGCGGACCC ((((((....)))..))) the same measures were -12.8 kcal/mol and 61.5 °C.
On to GGGCGCGAAAGCGTGCCC ((((((....)))..))), for which the folding enthalpy in data set [1] is -19.1 kcal/mol. Further, the Tm in data set [2] was 64.2 °C.
In the same order, the values of GGGCGGCGAAAGCCCCC (((.(((....)))))) are -17.3 kcal/mol and 65.6 °C.
In the same order, the values of GGGCGTCGAAAGACCCCC (((.(((....))).))) are -16.6 kcal/mol and 59 °C.
For GGGCGTTCGAAAGAACCC (((..(((....)))))) the same measures were -19.9 kcal/mol and 50.3 °C.
Take GGGCTACGAAAGTATCCC (((.(((....))).))): the folding enthalpy in data set [1] is -29.9 kcal/mol. The Tm in data set [2] was 48.4 °C.
For the sequence GGGCTCCGAAAGGATCCC (((.(((....))).))), in data set [1], the folding enthalpy was -44.4 kcal/mol. For the same sequence, the Tm in data set [2] amounted to 53.5 °C.
For the sequence GGGCTCGAAAGAGGACCC ((((((....)))..))), the folding enthalpy in data set [1] is -20.9 kcal/mol. For the same sequence, the Tm in data set [2] was found to be 49.5 °C.
Take GGGCTCGAAAGAGTGCCC ((((((....)))..))): the folding enthalpy in data set [1] was -34.1 kcal/mol. Besides, the Tm in data set [2] amounted to 51.3 °C.
For GGGCTCGGAAACGAGTCC ((.((((....)))).)) the same measures were -41 kcal/mol and 65.2 °C.
In the same order, the values of GGGCTCGGAAACGGGCCC ((((.((....)).)))) are -43.6 kcal/mol and 66.9 °C.
In the same order, the values of GGGCTGCGAAAGCAACCC (((.(((....))).))) are -38.9 kcal/mol and 60.2 °C.
Regarding GGGCTGGGAAACCAGCTC (.(((((....))))).), the folding enthalpy in data set [1] is -26.6 kcal/mol. The Tm in data set [2] came to 58.7 °C.
In the same order, the values of GGGCTGTCGAAAGACCCC (((..(((....)))))) are -18.4 kcal/mol and 44.1 °C.
GGGCTTCGAAAGAACCCC (((.(((....))).))): the folding enthalpy in data set [1] was -20.5 kcal/mol. The Tm in data set [2] was found to be 47.6 °C.
For GGGCTTGGAAACGAGCTC (.(((.(....).))).) the same measures were -29.7 kcal/mol and 42 °C.
For GGGGAAACGAAAGTTCCC (((..(((....)))))) the same measures were -22.1 kcal/mol and 52 °C.
For GGGGAAGGAAACTTCCCC (((((((....))))))), the folding enthalpy in data set [1] was -30.4 kcal/mol. For the same sequence, in data set [2], the Tm came to 65 °C.
For GGGGAAGGAAACTTCTCC ((.((((....)))).)) the same measures were -35.5 kcal/mol and 45.4 °C.
In the same order, the values of GGGGACGAAAGTCACCC ((((((....))).))) are -17.6 kcal/mol and 65.7 °C.
In the same order, the values of GGGGACGAAAGTCGACCC ((((((....)))..))) are -18.3 kcal/mol and 48.9 °C.
With GGGGACGGAAACGTCCTC (.(((((....))))).), the folding enthalpy in data set [1] was -13.7 kcal/mol. Further, the Tm in data set [2] was found to be 58.7 °C.
In the same order, the values of GGGGAGAAATCCCC (((((....))))) are -26.6 kcal/mol and 53.5 °C.
Consider GGGGAGACGAAAGTCCCC (((..(((....)))))), for which, in data set [1], the folding enthalpy was -29.6 kcal/mol. In data set [2], the Tm is 58.1 °C.
In the same order, the values of GGGGAGGGAAACCTCTCC ((.((((....)))).)) are -34.1 kcal/mol and 51.8 °C.
For GGGGAGGGAAACTTCCCC (((((.(....).))))) the same measures were -33 kcal/mol and 50.9 °C.
In the case of GGGGAGTCGAAAGACCCC (((..(((....)))))), the folding enthalpy in data set [1] is -29.2 kcal/mol. The Tm in data set [2] was 54.7 °C.
In the same order, the values of GGGGCAACGAAAGTTCCC (((..(((....)))))) are -25.5 kcal/mol and 47.4 °C.
For GGGGCAGGAAACTGTCCC (((.(((....))).))) the same measures were -39.4 kcal/mol and 61.3 °C.
For GGGGCCGAAAGGCAACCC ((((((....)))..))) the same measures were -15 kcal/mol and 57.3 °C.
